Test results from ChEMBL document CHEMBL3596093, “Synthesis and antimicrobial evaluation of 5-aryl-1,2,4-triazole-3-thione derivatives containing a rhodanine moiety” (2015).
Values after ≈ are worked out from the molar mass of the structure shown.

Columns and labels:
[1] = test system: Pseudomonas aeruginosa; assay: Antibacterial activity against Pseudomonas aeruginosa 2004 after 24 hrs by two-fold serial dilution method; type: functional; settings: Pseudomonas aeruginosa, 2004, 24 h
Procedure, shortened: (§1)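 Strains grown to mid-log phase in Mueller-Hinton broth, then diluted 1000-fold in the same broth to about 10^5 CFU/mL. Compounds were made up as DMSO stocks and two-fold serially diluted from a final top concentration of 64 µg/mL. Incubation was 37 °C for 24 h. Growth was read as absorbance at 630 nm on a microplate reader. MIC assays were run in triplicate.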

[2] = test system: Streptococcus mutans; assay: Bactericidal activity against Streptococcus mutans 3065 after 24 hrs by agar plate method; type: functional; settings: Streptococcus mutans, 3065, 24 h
Procedure, shortened: (§2)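 Samples of 5 µL from MIC wells with no visible growth were plated onto fresh Mueller-Hinton agar and incubated a further 24 h at 37 °C. MBC is the lowest concentration giving no visible colony growth on the agar. Assays were run in triplicate.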

[3] = test system: Staphylococcus aureus; assay: Antibacterial activity against Staphylococcus aureus RN4220 after 24 hrs by two-fold serial dilution method; type: functional; settings: RN4220, 24 h
Procedure, shortened: (§3)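 Broth microdilution MIC. Bacteria grown to mid-log phase in Mueller-Hinton broth, diluted 1000-fold, about 10^5 CFU/mL. Compounds from DMSO stocks, two-fold serial dilution from a final 64 µg/mL. Incubation at 37 °C for 24 h. Growth read as absorbance at 630 nm on a microplate reader. Run in triplicate.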

[4] = test system: Staphylococcus aureus; assay: Bactericidal activity against Staphylococcus aureus KCTC 503 after 24 hrs by agar plate method; type: functional; settings: KCTC 503, 24 h
Procedure, shortened: (§4)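 5 µL from each well without visible growth plated on fresh Mueller-Hinton agar, then 37 °C for a further 24 h. MBC is the lowest concentration giving no visible colonies. Run in triplicate.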

[5] = test system: Staphylococcus aureus; assay: Bactericidal activity against Staphylococcus aureus RN4220 after 24 hrs by agar plate method; type: functional; settings: RN4220, 24 h; procedure, shortened: as §2
[6] = test system: Staphylococcus aureus; assay: Bactericidal activity against Staphylococcus aureus KCTC 209 after 24 hrs by agar plate method; type: functional; settings: KCTC 209, 24 h; procedure, shortened: as §2
[7] = test system: Pseudomonas aeruginosa; assay: Antibacterial activity against Pseudomonas aeruginosa 2742 after 24 hrs by two-fold serial dilution method; type: functional; settings: Pseudomonas aeruginosa, 2742, 24 h; procedure, shortened: as §1
[8] = test system: Candida albicans; assay: Fungicidal activity against Candida albicans 7535 after 24 hrs by agar plate method; type: functional; settings: Candida albicans, 7535, 24 h
[9] = test system: Staphylococcus aureus; assay: Antibacterial activity against Staphylococcus aureus KCTC 209 after 24 hrs by two-fold serial dilution method; type: functional; settings: KCTC 209, 24 h; procedure, shortened: as §1
[10] = test system: Staphylococcus aureus; assay: Antibacterial activity against Staphylococcus aureus KCTC 503 after 24 hrs by two-fold serial dilution method; type: functional; settings: KCTC 503, 24 h; procedure, shortened: as §1
[11] = test system: Staphylococcus aureus; assay: Bactericidal activity against quinolone-resistant Staphylococcus aureus CCARM 3505 after 24 hrs by agar plate method; type: functional; settings: CCARM 3505, 24 h; procedure, shortened: as §4
[12] = test system: Escherichia coli; assay: Antibacterial activity against Escherichia coli KCTC 1924 after 24 hrs by two-fold serial dilution method; type: functional; settings: KCTC 1924, 24 h; procedure, shortened: as §1
[13] = test system: Staphylococcus aureus; assay: Antibacterial activity against quinolone-resistant Staphylococcus aureus CCARM 3505 after 24 hrs by two-fold serial dilution method; type: functional; settings: CCARM 3505, 24 h; procedure, shortened: as §3
[14] = test system: Staphylococcus aureus; assay: Antibacterial activity against methicillin-resistant Staphylococcus aureus CCARM 3167 after 24 hrs by two-fold serial dilution method; type: functional; settings: CCARM 3167, 24 h; procedure, shortened: as §3
[15] = test system: Staphylococcus aureus; assay: Bactericidal activity against methicillin-resistant Staphylococcus aureus CCARM 3167 after 24 hrs by agar plate method; type: functional; settings: CCARM 3167, 24 h; procedure, shortened: as §4
[16] = test system: Staphylococcus aureus; assay: Bactericidal activity against methicillin-resistant Staphylococcus aureus CCARM 3506 after 24 hrs by agar plate method; type: functional; settings: CCARM 3506, 24 h; procedure, shortened: as §4
[17] = test system: Staphylococcus aureus; assay: Antibacterial activity against methicillin-resistant Staphylococcus aureus CCARM 3506 after 24 hrs by two-fold serial dilution method; type: functional; settings: CCARM 3506, 24 h; procedure, shortened: as §3
[18] = test system: Candida albicans; assay: Antifungal activity against Candida albicans 7535 after 24 hrs by two-fold serial dilution method; type: functional; settings: Candida albicans, 7535, 24 h
[19] = test system: Escherichia coli; assay: Bactericidal activity against Escherichia coli KCTC 1924 after 24 hrs by agar plate method; type: functional; settings: KCTC 1924, 24 h; procedure, shortened: as §2
[20] = test system: Escherichia coli; assay: Antibacterial activity against Escherichia coli CCARM 1356 after 24 hrs by two-fold serial dilution method; type: functional; settings: CCARM 1356, 24 h; procedure, shortened: as §1
[21] = test system: Staphylococcus aureus; assay: Bactericidal activity against quinolone-resistant Staphylococcus aureus CCARM 3519 after 24 hrs by agar plate method; type: functional; settings: CCARM 3519, 24 h; procedure, shortened: as §4
[22] = test system: Streptococcus mutans; assay: Antibacterial activity against Streptococcus mutans 3065 after 24 hrs by two-fold serial dilution method; type: functional; settings: Streptococcus mutans, 3065, 24 h; procedure, shortened: as §1
[23] = test system: Staphylococcus aureus; assay: Antibacterial activity against quinolone-resistant Staphylococcus aureus CCARM 3519 after 24 hrs by two-fold serial dilution method; type: functional; settings: CCARM 3519, 24 h; procedure, shortened: as §3
[24] = test system: Salmonella typhimurium; assay: Antibacterial activity against Salmonella typhimurium 2421 after 24 hrs by two-fold serial dilution method; type: functional, Salmonella enterica subsp. enterica serovar Typhimurium; settings: Salmonella enterica, 2421, 24 h; procedure, shortened: as §1
[25] = test system: Staphylococcus aureus subsp. aureus RN4220; assay: Ratio of MBC to MIC for Staphylococcus aureus RN4220; type: functional
Procedure, shortened: (§5)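 The ratio divides MBC by MIC for the same strain. MIC comes from two-fold broth microdilution in Mueller-Hinton broth (about 10^5 CFU/mL, 37 °C, 24 h, absorbance at 630 nm). MBC comes from subculturing 5 µL from clear wells onto Mueller-Hinton agar for another 24 h at 37 °C, taken as the lowest concentration with no colonies.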

[26] = test system: Staphylococcus aureus; assay: Ratio of MBC to MIC for Staphylococcus aureus KCTC 503; type: functional; procedure, shortened: as §5
[27] = test system: Staphylococcus aureus; assay: Ratio of MBC to MIC for Staphylococcus aureus KCTC 209; type: functional; procedure, shortened: as §5
[28] = test system: Escherichia coli; assay: Ratio of MBC to MIC for Escherichia coli KCTC 1924; type: functional; procedure, shortened: as §5

| Structure (SMILES) | MIC [1] [µg/mL] | MBC [2] [µg/mL] | MIC [3] [µg/mL] | MBC [4] [µg/mL] | MBC [5] [µg/mL] | MIC [7] [µg/mL] | MIC [9] [µg/mL] | MIC [10] [µg/mL] | MBC [11] [µg/mL] | MIC [13] [µg/mL] | MIC [14] [µg/mL] | MBC [15] [µg/mL] | MBC [16] [µg/mL] | MIC [17] [µg/mL] | MIC [18] [µg/mL] | MIC [20] [µg/mL] | MBC [21] [µg/mL] | MIC [22] [µg/mL] | MIC [23] [µg/mL] | MIC [24] [µg/mL] | further results |
| --- | --- | --- | --- | --- | --- | --- | --- | --- | --- | --- | --- | --- | --- | --- | --- | --- | --- | --- | --- | --- | --- |
| COc1c(N2CCNC(C)C2)c(F)cc2c(=O)c(C(=O)O)cn(C3CC3)c12 (stereo unspecified) [GATIFLOXACIN] | 1 (≈ 2.66 µM) | 0.5 (≈ 1.33 µM) | 0.25 (≈ 0.666 µM) | 4 (≈ 10.7 µM) | 0.25 (≈ 0.666 µM) | 1 (≈ 2.66 µM) | 2 (≈ 5.33 µM) | 4 (≈ 10.7 µM) | 8 (≈ 21.3 µM) | 8 (≈ 21.3 µM) | 2 (≈ 5.33 µM) | 2 (≈ 5.33 µM) | 2 (≈ 5.33 µM) | 2 (≈ 5.33 µM) | 0.5 (≈ 1.33 µM) | 16 (≈ 42.6 µM) | 4 (≈ 10.7 µM) | 0.5 (≈ 1.33 µM) | 4 (≈ 10.7 µM) | 0.5 (≈ 1.33 µM) | MBC [6]: 2 µg/mL (≈ 5.33 µM); MFC [8]: 0.5 µg/mL (≈ 1.33 µM); MIC [12]: 2 µg/mL (≈ 5.33 µM); MBC [19]: 2 µg/mL (≈ 5.33 µM) |
| O=C(O)[C@H](Cc1ccccc1)N1C(=O)/C(=C/c2ccc(/C=N/n3c(-c4ccccc4Br)n[nH]c3=S)cc2)SC1=S | > 128 | 32 (≈ 49.2 µM) | 8 (≈ 12.3 µM) | 8 (≈ 12.3 µM) | 16 (≈ 24.6 µM) | > 128 | > 64 | 8 (≈ 12.3 µM) | 32 (≈ 49.2 µM) | 8 (≈ 12.3 µM) | 8 (≈ 12.3 µM) | 16 (≈ 24.6 µM) | 32 (≈ 49.2 µM) | 16 (≈ 24.6 µM) | > 64 | > 128 | 32 (≈ 49.2 µM) | 8 (≈ 12.3 µM) | 8 (≈ 12.3 µM) | > 128 | MIC [12]: > 128 µg/mL; Ratio [25]: 2; Ratio [26]: <=4 |
| O=C(O)[C@H](Cc1ccccc1)N1C(=O)/C(=C/c2ccc(/C=N/n3c(-c4cccc(Cl)c4)n[nH]c3=S)cc2)SC1=S | > 128 | > 32 | 8 (≈ 13.2 µM) | 16 (≈ 26.4 µM) | 8 (≈ 13.2 µM) | > 128 | 8 (≈ 13.2 µM) | 8 (≈ 13.2 µM) | 32 (≈ 52.8 µM) | 8 (≈ 13.2 µM) | 8 (≈ 13.2 µM) | 8 (≈ 13.2 µM) | 16 (≈ 26.4 µM) | 16 (≈ 26.4 µM) | 8 (≈ 13.2 µM) | > 128 | 32 (≈ 52.8 µM) | 4 (≈ 6.6 µM) | 8 (≈ 13.2 µM) | > 128 | MBC [6]: 16 µg/mL (≈ 26.4 µM); MFC [8]: 8 µg/mL (≈ 13.2 µM); MIC [12]: 8 µg/mL (≈ 13.2 µM); Ratio [27]: 2; Ratio [26]: <=4; MBC [19]: 8 µg/mL (≈ 13.2 µM); Ratio [28]: <=4 |
| O=C(O)[C@H](Cc1ccccc1)N1C(=O)/C(=C/c2ccc(/C=N/n3c(-c4ccccc4)n[nH]c3=S)cc2)SC1=S | > 128 | 16 (≈ 28 µM) | 8 (≈ 14 µM) | 8 (≈ 14 µM) | 16 (≈ 28 µM) | > 128 | > 64 | 8 (≈ 14 µM) | 32 (≈ 56 µM) | 8 (≈ 14 µM) | 8 (≈ 14 µM) | 16 (≈ 28 µM) | 32 (≈ 56 µM) | 8 (≈ 14 µM) | > 64 | > 128 | 32 (≈ 56 µM) | 8 (≈ 14 µM) | 8 (≈ 14 µM) | > 128 | MIC [12]: > 128 µg/mL; Ratio [25]: 2; Ratio [26]: <=4 |
| COc1c(N2C[C@@H]3CCCN[C@@H]3C2)c(F)cc2c(=O)c(C(=O)O)cn(C3CC3)c12 [MOXIFLOXACIN] | 2 (≈ 4.98 µM) | 0.25 (≈ 0.623 µM) | 0.25 (≈ 0.623 µM) | 2 (≈ 4.98 µM) | 0.25 (≈ 0.623 µM) |  |  | 2 (≈ 4.98 µM) | 4 (≈ 9.96 µM) | 4 (≈ 9.96 µM) | 1 (≈ 2.49 µM) | 1 (≈ 2.49 µM) | 1 (≈ 2.49 µM) | 1 (≈ 2.49 µM) | 0.5 (≈ 1.25 µM) | 128 (≈ 319 µM) | 4 (≈ 9.96 µM) | 0.25 (≈ 0.623 µM) | 4 (≈ 9.96 µM) | 0.5 (≈ 1.25 µM) | MFC [8]: 0.5 µg/mL (≈ 1.25 µM) |
